Assay results: ChEMBL document CHEMBL1141347, “Heptaketides from Corynespora sp. inhabiting the cavern beard lichen, Usnea cavernosa: first report of metabolites of an endolichenic fungus” (J Nat Prod, 2007)
Activity calls are given as the source filed them. The rule behind the calls is not given here.

How the values were obtained:
MDA-MB-231 [1] = experiment: Inhibition of human MDA-MB-231 cell migration by wound-healing assay; type: functional, cell-based
PC-3M [2] = experiment: Inhibition of human PC3M cell migration by wound-healing assay; type: functional, cell-based
PC-3M [3] = experiment: Inhibition of human PC3M cell migration at 10 uM by wound-healing assay; type: functional, cell-based
Method in brief: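 PC-3M scratch wound-healing migration assay with compound at 10 µM over 40 h. DMSO negative and LY294002 positive controls.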

PC-3M [4] = experiment: Effect on cell viability of human PC3M cells at 5 uM by microscopy based assay; type: functional
Method in brief: (§1)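 Cells exposed during wound-healing assay, then stained with a live/dead kit. Live cells fluoresce green from esterase conversion of calcein AM to calcein; ethidium homodimer 1 enters membrane-damaged cells, giving red fluorescence on nucleic acid binding. Imaged by microscopy. Controls: DMSO (background), LY294002 7.5 µM, 0.1% saponin for 10 min (death).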

MDA-MB-231 [5] = experiment: Effect on cell viability of human MDA-MB-231 cells at 5 uM by microscopy based assay; type: functional; method in brief: as §1
[6] = Antiproliferative activity against human PC3M cells after 40 hrs by MTT assay; type: functional, cell-based; conditions: PC-3M
PC-3M [7] = experiment: Inhibition of human PC3M cell migration at 5 uM by wound-healing assay; type: functional, cell-based
PC-3M [8] = experiment: Effect on cell viability of human PC3M cells at 5 uM by flow cytometry; type: functional, cell-based
Method in brief: (§2)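 Cells harvested straight from wound-healing assays by trypsinisation, washed twice with PBS, stained with ViaCount Flex reagent and run on a Guava EasyCyte flow cytometer, with EasyFit analysis separating viable cells from dead cells and debris. DMSO background control, 70% methanol death control, LY294002 control.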

MDA-MB-231 [9] = experiment: Effect on cell viability of human MDA-MB-231 cells at 5 uM by flow cytometry; type: functional, cell-based; method in brief: as §2
MDA-MB-231 [10] = experiment: Inhibition of human MDA-MB-231 cell migration at 5 uM by wound-healing assay; type: functional, cell-based

COc1cc(OC)c2c(c1)C(=O)C1=C(C2=O)C(O)OC(C)=C1 (configuration not stated)
Activity (MDA-MB-231 [1]): inactive | Activity (PC-3M [2]): inactive

COc1cc(OC)c2c(c1)C(=O)C1=C(CO[C@@](C)(O)C1)C2=O
Activity (PC-3M [3]): Active

COc1cc(OC)c2c(O)c3c(c(OC(C)=O)c2c1)C=C(C)OC3
Activity (MDA-MB-231 [1]): inactive | Activity (PC-3M [2]): inactive

COc1cc(OC)c2c(c1)C(=O)C1=C(COC(C)=C1)C2=O [DEHYDROHERBARIN]
Activity (PC-3M [4]): inactive | Activity (MDA-MB-231 [5]): inactive | IC25 [6]: 2200 nM | IC50 [6]: 3500 nM | Activity (PC-3M [7]): Active | Activity (PC-3M [8]): inactive | Activity (MDA-MB-231 [9]): inactive | Activity (MDA-MB-231 [10]): Active

COc1cc(OC)c2c(OC(C)=O)c3c(c(OC(C)=O)c2c1)C=C(C)OC3
Activity (MDA-MB-231 [1]): inactive | Activity (PC-3M [2]): inactive

COc1cc(OC)c2c(O)c3c(c(OC(C)=O)c2c1)C[C@](C)(O)OC3
Activity (MDA-MB-231 [1]): inactive | Activity (PC-3M [2]): inactive
